Reference: ChEMBL document CHEMBL1145996 (J Med Chem, 2003)
Values belong to the compound of their own block, whether it stands above or below them.

Experiments:
Assay type in all cases: functional, organism-based
[1] = tested on: Leishmania donovani; experiment: Antileishmanial activity of compound against leishmania donovani was determined in luciferase assay
Outline: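 Transgenic Leishmania donovani promastigotes expressing firefly luciferase, 2×10^6 cell/mL, exposed to compound dilutions in 96-well plates at 26°C for 72 h; growth read by luciferase luminescence (Steady Glo). At least six concentrations, each in duplicate; mean values used for growth inhibition curves and IC50. Pentamidine and amphotericin B as standards.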

[2] = tested on: Plasmodium falciparum; experiment: In vitro antimalarial activity against chloroquine-resistant Plasmodium falciparum W2 Indochina
Outline: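 Asynchronous P. falciparum cultures (2% hematocrit, 2% parasitemia) given compound dilutions in DMSO or RPMI-1640, incubated 48 h at 37°C under 90% N2/5% CO2/5% O2 in humidified chamber. Growth read as parasite lactate dehydrogenase activity with Malstat reagent. At least six concentrations, each in duplicate; medium and RBC controls on each plate.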

[3] = tested on: Plasmodium falciparum; experiment: In vitro antimalarial activity against chloroquine-sensitive Plasmodium falciparum D6 Sierra Leone

Compound: C[C@@H]1CC[C@H]2CC(=O)O[C@@H]3O[C@@]4(C)CCC1[C@@]23OO4 (stereo partly specified)
IC50 [1]: 242 µM

IC50 [1]: 0.01 µM
Compound: C[C@@H]1[C@H](O)[C@@H](C)/C=C/C=C/C=C/C=C/C=C/C=C/C=C/[C@H](O[C@@H]2O[C@H](C)[C@@H](O)[C@H](N)[C@@H]2O)C[C@@H]2O[C@](O)(C[C@@H](O)C[C@@H](O)[C@H](O)CC[C@@H](O)C[C@@H](O)CC(=O)O[C@H]1C)C[C@H](O)[C@H]2C(=O)O [AMPHOTERICIN B]

Compound: CC[C@H]1C(=O)O[C@@H]2O[C@@]3(C)CCC4[C@H](C)CC[C@@H]1[C@]42OO3 (stereo partly specified)
IC50 [1]: 60.7 µM

Compound: CCCC[C@H]1C(=O)O[C@@H]2O[C@@]3(C)CCC4[C@H](C)CC[C@@H]1[C@]42OO3 (stereo partly specified)
IC50 [1]: 12.3 µM

Compound: CCOC1O[C@@H]2O[C@]3(C)CC[C@H]4[C@H](C)CC[C@@H]([C@H]1C)C24OO3 (stereo partly specified)
IC50 [1]: 44.8 µM

Compound: C[C@@H]1CC[C@H]2C(C)(C)C(=O)O[C@@H]3O[C@@]4(C)CCC1[C@]32OO4 (stereo partly specified)
IC50 [1]: 101 µM

Compound: C[C@@H]1CC[C@H]2[C@@H](CCCc3ccc(O)cc3)C(=O)O[C@@H]3O[C@@]4(C)CC[C@@H]1[C@]32OO4
IC50 [1]: 44.7 µM
IC50 [2]: 0.0047 µM
IC50 [3]: 0.0079 µM

Compound: C[C@@H]1CC[C@H]2CC(=O)N(Cc3ccccc3)[C@@H]3O[C@@]4(C)CC[C@@H]1[C@@]23OO4
IC50 [1]: 56 µM

Compound: C[C@@H]1CC[C@H]2[C@@H](CCC#N)C(=O)O[C@@H]3O[C@@]4(C)CCC1[C@]32OO4 (stereo partly specified)
IC50 [1]: 38.9 µM
IC50 [2]: 0.0149 µM
IC50 [3]: 0.0149 µM

Compound: COc1ccc(CCC[C@H]2CO[C@@H]3O[C@@]4(C)CC[C@H]5[C@H](C)CC[C@@H]2[C@@]35OO4)cc1
IC50 [1]: 17.4 µM

Compound: CCC[C@@]12CC[C@H]3[C@H](C)CC[C@H]4CCO[C@H](O1)[C@]43OO2
IC50 [1]: 70.8 µM

Compound: C[C@@H]1CC[C@H]2[C@@H](CCCc3cccc(Cl)c3)C(O)O[C@@H]3O[C@@]4(C)CC[C@@H]1[C@]32OO4 (stereo partly specified)
IC50 [1]: 16.6 µM

Compound: CC(=O)O[C@@H]1O[C@@]2(C)CC[C@H]3[C@H](C)CCC[C@@]13OO2
IC50 [1]: 148 µM

Compound: COc1ccc(CCC[C@H]2C(=O)O[C@@H]3O[C@@]4(C)CCC5[C@H](C)CC[C@@H]2[C@]53OO4)cc1 (stereo partly specified)
IC50 [1]: 12 µM

IC50 [1]: 70.3 µM
Compound: C[C@H]1[C@@H](O)O[C@@H]2O[C@@]3(C)CC[C@H]4[C@H](C)CC[C@@H]1[C@@]24OO3 [ARTENIMOL]

Compound: C[C@@H]1CC[C@H]2[C@@H](CCCc3ccc(S(C)(=O)=O)cc3)C(=O)O[C@@H]3O[C@@]4(C)CCC1[C@]32OO4 (stereo partly specified)
IC50 [1]: 53.8 µM
IC50 [2]: 0.02 µM
IC50 [3]: 0.0301 µM

Compound: C[C@@H]1CC[C@H]2[C@H](CCCc3ccccc3)C(=O)O[C@@H]3O[C@@]4(C)CCC1[C@]32OO4 (stereo partly specified)
IC50 [1]: 45.3 µM
IC50 [2]: 0.0034 µM
IC50 [3]: 0.0104 µM

Compound: CCCC[C@H]1C(O)O[C@@H]2O[C@@]3(C)CC[C@H]4[C@H](C)CC[C@@H]1[C@@]24OO3 (stereo partly specified)
IC50 [1]: 383 µM

Compound: C[C@@H]1CC[C@H]2[C@@H](CCCC(F)(F)F)C(=O)O[C@@H]3O[C@@]4(C)CCC1[C@]32OO4 (stereo partly specified)
IC50 [1]: 79.3 µM

Compound: CC[C@@]12CC[C@H]3[C@H](C)CC[C@H]4CC(=O)O[C@H](O1)[C@]43OO2
IC50 [1]: 177 µM

Compound: C[C@@H]1CC[C@H]2[C@@H](CCc3ccccc3)C(=O)O[C@@H]3O[C@@]4(C)CCC1[C@]32OO4 (stereo partly specified)
IC50 [1]: 40.3 µM

Compound: C[C@@H]1CC[C@H]2[C@@H](CCCc3ccc(Cl)cc3)C(O)O[C@@H]3O[C@@]4(C)CC[C@@H]1[C@]32OO4 (stereo partly specified)
IC50 [1]: 4.7 µM

Compound: C[C@@H]1CC[C@H]2[C@@H](CCCc3cc(C(F)(F)F)cc(C(F)(F)F)c3)CO[C@@H]3O[C@@]4(C)CC[C@@H]1[C@]32OO4
IC50 [1]: 0.3 µM

Compound: CCCC[C@H]1C(=O)O[C@@H]2O[C@@]3(CC)CCC4[C@H](C)CC[C@@H]1[C@]42OO3 (stereo partly specified)
IC50 [1]: 35.5 µM

Compound: C[C@@H]1CC[C@H]2[C@@H](CCCCc3ccccc3)C(=O)O[C@@H]3O[C@@]4(C)CCC1[C@]32OO4 (stereo partly specified)
IC50 [1]: 7.5 µM

Compound: C[C@@H]1CC[C@H]2[C@@H](CCCc3cc(F)cc(F)c3)C(=O)O[C@@H]3O[C@@]4(C)CCC1[C@]32OO4 (stereo partly specified)
IC50 [1]: 49.7 µM

Compound: C[C@@H]1CC[C@H]2CC(O)O[C@@H]3O[C@@]4(C)CC[C@@H]1[C@@]23OO4 (stereo partly specified)
IC50 [1]: 44.4 µM

Compound: CCCC[C@@]12CC[C@H]3[C@H](C)CC[C@H]4CCO[C@H](O1)[C@]43OO2
IC50 [1]: 152 µM

Compound: CCC[C@H]1C(=O)O[C@@H]2O[C@@]3(C)CCC4[C@H](C)CC[C@@H]1[C@]42OO3 (stereo partly specified)
IC50 [1]: 16.8 µM

Compound: C[C@@H]1CC[C@H]2[C@@H](CCCc3ccc(C(F)(F)F)cc3)CO[C@@H]3O[C@@]4(C)CC[C@@H]1[C@]32OO4
IC50 [1]: 1.8 µM

IC50 [1]: 1.35 µM
Compound: N=C(N)c1ccc(OCCCCCOc2ccc(C(=N)N)cc2)cc1 [PENTAMIDINE]

Compound: CCOC(=O)CCC12CCC3[C@H](C)CC[C@H]4CC(=O)O[C@H](O1)[C@@]34OO2 (single isomer, unassigned)
IC50 [1]: 31 µM

Compound: CC1(C)OO[C@]23CCCC[C@H]2C(C)(C)C(=O)O[C@@H]3O1
IC50 [1]: 204 µM

Compound: C[C@@H]1CC[C@H]2CC(=O)N(CCc3ccccc3)[C@@H]3O[C@@]4(C)CC[C@@H]1[C@@]23OO4
IC50 [1]: 32.3 µM

Compound: C[C@@H]1CC[C@H]2CCO[C@@H]3O[C@@]4(C)CC[C@@H]1[C@@]23OO4
IC50 [1]: 49.2 µM

Compound: OC(c1cc(C(F)(F)F)nc2c(C(F)(F)F)cccc12)C1CCCCN1 (stereo unspecified) [MEFLOQUINE]
IC50 [2]: 0.195 µM
IC50 [3]: 0.17 µM

Compound: C[C@@H]1CC[C@H]2CC(=O)O[C@@H]3O[C@@]4(CCCc5ccc(Cl)cc5)CCC1[C@@]23OO4 (stereo partly specified)
IC50 [1]: 11.1 µM

Compound: C[C@@H]1CC[C@H]2[C@@H](CCCc3cccc(F)c3)C(=O)O[C@@H]3O[C@@]4(C)CCC1[C@]32OO4 (stereo partly specified)
IC50 [1]: 3.7 µM

Compound: CCCCN1C(=O)C[C@@H]2CC[C@@H](C)[C@@H]3CC[C@@]4(C)OO[C@@]23[C@H]1O4
IC50 [1]: 44.5 µM

Compound: C[C@@H]1CC[C@H]2[C@@H](CCCc3ccc(Cl)cc3)CO[C@@H]3O[C@@]4(C)CC[C@@H]1[C@]32OO4
IC50 [1]: 4.9 µM

Compound: C[C@@H]1CC[C@H]2[C@@H](C)C(=O)O[C@@H]3OC(C)(C)OO[C@@]32[C@H]1C
IC50 [1]: 158 µM

Compound: CCC[C@@]12CCC3[C@H](C)CC[C@H]4CC(=O)O[C@H](O1)[C@@]34OO2 (stereo partly specified)
IC50 [1]: 40.5 µM

Compound: C[C@@H]1CC[C@H]2[C@@H](Cc3ccccc3)C(=O)O[C@@H]3O[C@@]4(C)CCC1[C@]32OO4 (stereo partly specified)
IC50 [1]: 15.3 µM

Compound: CCCC[C@@]12CCC3[C@H](C)CC[C@H]4CC(=O)O[C@H](O1)[C@@]34OO2 (stereo partly specified)
IC50 [1]: 258 µM

Compound: C[C@@H]1CC[C@H]2CC(=O)N(CC(=O)OC(C)(C)C)[C@@H]3O[C@@]4(C)CC[C@@H]1[C@@]23OO4
IC50 [1]: 27.5 µM

Compound: C[C@@H]1CC[C@H]2[C@@H](C)C(=O)O[C@@H]3O[C@@]4(C)CC[C@@H]1[C@]32OO4 [ARTEMISININ]
IC50 [1]: 124 µM

Compound: C[C@@H]1CC[C@H]2[C@@H](CCCc3cccc(Cl)c3)CO[C@@H]3O[C@@]4(C)CC[C@@H]1[C@]32OO4
IC50 [1]: 3.7 µM

Compound: C[C@@H]1CC[C@H]2CC(=O)N(Cc3ccc(Cl)cc3)[C@@H]3O[C@@]4(C)CC[C@@H]1[C@@]23OO4
IC50 [1]: 25.5 µM

Compound: C[C@@H]1CC[C@H]2[C@H](CCCc3ccc(N(C)C)cc3)C(=O)O[C@@H]3O[C@@]4(C)CCC1[C@]32OO4 (stereo partly specified)
IC50 [1]: 88.3 µM

Compound: C[C@@H]1CC[C@H]2[C@@H](CCCc3ccc(Cl)c(Cl)c3)CO[C@@H]3O[C@@]4(C)CC[C@@H]1[C@]32OO4
IC50 [1]: 2.3 µM

Compound: C[C@@H]1CC[C@H]2[C@@H](CCCc3ccc(Cl)cc3)C(=O)O[C@@H]3O[C@@]4(C)CCC1[C@]32OO4 (stereo partly specified)
IC50 [1]: 11.9 µM

Compound: CCCC[C@H]1C(=O)O[C@@H]2O[C@@]3(CCCCc4ccccc4)CCC4[C@H](C)CC[C@@H]1[C@]42OO3 (stereo partly specified)
IC50 [1]: 4.5 µM

Compound: CC(C)CN1C(=O)C[C@@H]2CC[C@@H](C)[C@@H]3CC[C@@]4(C)OO[C@@]23[C@H]1O4
IC50 [1]: 186 µM

Compound: C[C@@H]1CC[C@H]2CC(=O)O[C@@H]3OC4(CCc5ccccc5)CC[C@@H]1[C@@]23OO4 (single isomer, unassigned)
IC50 [1]: 12.6 µM

Compound: C[C@@H]1CC[C@H]2[C@@H](CCCC(F)(F)F)C(O)O[C@@H]3O[C@@]4(C)CC[C@@H]1[C@]32OO4 (stereo partly specified)
IC50 [1]: 26.3 µM

Compound: C[C@@H]1CC[C@H]2[C@@H](C)CO[C@@H]3OC4(C)CC[C@@H]1[C@]32OO4 (single isomer, unassigned) [DEOXOARTEMISININ]
IC50 [1]: 46.6 µM

Compound: C[C@@H]1CC[C@H]2CCO[C@@H]3OC4(CCc5ccccc5)CC[C@@H]1[C@@]23OO4 (single isomer, unassigned)
IC50 [1]: 37.7 µM

Compound: C[C@@H]1CC[C@H]2[C@@H](CCCc3ccc(C(F)(F)F)cc3)C(O)O[C@@H]3O[C@@]4(C)CC[C@@H]1[C@]32OO4 (stereo partly specified)
IC50 [1]: 2.9 µM

Compound: C[C@@H]1CC[C@H]2[C@@H](CCCc3cc(F)cc(F)c3)CO[C@@H]3O[C@@]4(C)CC[C@@H]1[C@]32OO4
IC50 [1]: 11 µM

Compound: CC(C)CCC[C@H]1C(=O)O[C@@H]2O[C@@]3(C)CCC4[C@H](C)CC[C@@H]1[C@]42OO3 (stereo partly specified)
IC50 [1]: 8.5 µM

Compound: C=CC[C@H]1C(=O)O[C@@H]2O[C@@]3(C)CCC4[C@H](C)CC[C@@H]1[C@]42OO3 (stereo partly specified)
IC50 [1]: 17.8 µM

Compound: C[C@@H]1CC[C@H]2[C@@H](CCCc3cc(F)cc(F)c3)C(O)O[C@@H]3O[C@@]4(C)CC[C@@H]1[C@]32OO4 (stereo partly specified)
IC50 [1]: 33 µM
